Experimental data as given in ChEMBL document CHEMBL3860041, “Synthesis, biological evaluation and molecular modeling study of some new methoxylated 2-benzylthio-quinazoline-4(3H)-ones as nonclassical antifolates” (Bioorg Med Chem Lett, 2016).

Experiments:
Type in all cases: functional
[1] = Growth inhibition of human non-small cell lung cancer cells after 48 hrs by SRB assay; details: Cancer cell lines
Summary of the method: (§1)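 Follow-up NCI panel testing over a 5-log dose range for each cell line. GI50, TGI and LC50 were monitored, with 5-fluorouracil run as the positive control. Values are grouped by tumour subpanel.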

[2] = Growth inhibition of human HL-60(TB) cells at 10 uM after 48 hrs by SRB assay relative to control; details: HL-60, 48 h, read-out: GI
Summary of the method: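 NCI disease-oriented human tumour cell line screen: primary single-dose assay at 10 μM across the full 60-cell-line panel spanning nine tumour subpanels.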

[3] = Growth inhibition of human SF295 cells at 10 uM after 48 hrs by SRB assay relative to control; details: SF-295, 48 h, read-out: GI
Summary of the method: (§2)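 NCI 60-cell-line panel, nine tumor subpanels; compounds tested at a single dose of 10 μM in the primary screen.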

[4] = Growth inhibition of human MALME-3M cells at 10 uM after 48 hrs by SRB assay relative to control; details: read-out: GI; summary of the method: as §2
[5] = Growth inhibition of human COLO205 cells at 10 uM after 48 hrs by SRB assay relative to control; details: COLO 205, 48 h, read-out: GI; summary of the method: as §2
[6] = system: Melanoma cell; test: Potency index, ratio of 5-fluorouracil GI50 to compound GI50 for human melanoma cells
Summary of the method: (§3)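 GI50 for each cell line came from NCI panel testing over a 5-log dose range, with 5-fluorouracil tested alongside as the reference drug. The index relates the 5-fluorouracil GI50 to the compound GI50 within each tumour subpanel.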

[7] = Growth inhibition of human OVCAR5 cells at 10 uM after 48 hrs by SRB assay relative to control; details: OVCAR-5, 48 h, read-out: GI; summary of the method: as §2
[8] = Growth inhibition of human BT549 cells at 10 uM after 48 hrs by SRB assay relative to control; details: BT-549, 48 h, read-out: GI; summary of the method: as §2
[9] = Growth inhibition of human HOP62 cells at 10 uM after 48 hrs by SRB assay relative to control; details: HOP-62, 48 h, read-out: GI; summary of the method: as §2
[10] = Growth inhibition of human NCI-H522 cells at 10 uM after 48 hrs by SRB assay relative to control; details: NCI-H522, 48 h, read-out: GI; summary of the method: as §2
[11] = Growth inhibition of human breast cancer cells after 48 hrs by SRB assay; details: Cancer cell lines; summary of the method: as §1
[12] = Growth inhibition of human PC3 cells at 10 uM after 48 hrs by SRB assay relative to control; details: PC-3, 48 h, read-out: GI; summary of the method: as §2
[13] = Growth inhibition of human OVCAR3 cells at 10 uM after 48 hrs by SRB assay relative to control; details: OVCAR-3, 48 h, read-out: GI; summary of the method: as §2
[14] = system: Cancer cell lines; test: Potency index, ratio of 5-fluorouracil GI50 to compound GI50 for human colon cancer cells; summary of the method: as §3
[15] = Growth inhibition of human CNS cancer cells after 48 hrs by SRB assay; details: Cancer cell lines
Summary of the method: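 Five-log dose range against NCI tumor cell lines, monitoring GI50, TGI and LC50 for each cell line; MG-MID values derived across the panel; 5-fluorouracil positive control.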

[16] = Growth inhibition of human HCT116 cells at 10 uM after 48 hrs by SRB assay relative to control; details: HCT-116, 48 h, read-out: GI; summary of the method: as §2
[17] = system: Cancer cell lines; test: Potency index, ratio of 5-fluorouracil GI50 to compound GI50 for human non-small cell lung cancer cells; summary of the method: as §3
[18] = Growth inhibition of human HCT15 cells at 10 uM after 48 hrs by SRB assay relative to control; details: HCT-15, 48 h, read-out: GI; summary of the method: as §2
[19] = Growth inhibition of human NCI-H23 cells at 10 uM after 48 hrs by SRB assay relative to control; details: NCI-H23, 48 h, read-out: GI; summary of the method: as §2
[20] = Growth inhibition of human K562 cells at 10 uM after 48 hrs by SRB assay relative to control; details: K562, 48 h, read-out: GI; summary of the method: as §2
[21] = Growth inhibition of human M14 cells at 10 uM after 48 hrs by SRB assay relative to control; details: M14, 48 h, read-out: GI; summary of the method: as §2
[22] = Growth inhibition of human leukemia cells after 48 hrs by SRB assay; details: Leukemia cell; summary of the method: as §1
[23] = Growth inhibition of human ACHN cells at 10 uM after 48 hrs by SRB assay relative to control; details: read-out: GI; summary of the method: as §2
[24] = Growth inhibition of human MDA-MB-468 cells at 10 uM after 48 hrs by SRB assay relative to control; details: MDA-MB-468, 48 h, read-out: GI; summary of the method: as §2
[25] = Growth inhibition of human RPMI8226 cells at 10 uM after 48 hrs by SRB assay relative to control; details: RPMI-8226, 48 h, read-out: GI; summary of the method: as §2
[26] = Growth inhibition of human NCI/ADR-RES cells at 10 uM after 48 hrs by SRB assay relative to control; details: read-out: GI; summary of the method: as §2
[27] = Growth inhibition of human SNB75 cells at 10 uM after 48 hrs by SRB assay relative to control; details: SNB-75, 48 h, read-out: GI
Summary of the method: (§4)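 Primary screen across the full NCI 60 human tumour cell line panel, which covers nine tumour subpanels. A single dose of 10 μM was applied to each line, and growth was recorded for each cell line.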

[28] = Growth inhibition of human IGROV1 cells at 10 uM after 48 hrs by SRB assay relative to control; details: IGROV-1, 48 h, read-out: GI; summary of the method: as §2
[29] = Growth inhibition of human prostate cancer cells after 48 hrs by SRB assay; details: Cancer cell lines; summary of the method: as §1
[30] = Growth inhibition of human NCI-H460 cells at 10 uM after 48 hrs by SRB assay relative to control; details: NCI-H460, 48 h, read-out: GI; summary of the method: as §2
[31] = Growth inhibition of human SK-MEL-2 cells at 10 uM after 48 hrs by SRB assay relative to control; details: SK-MEL-2, 48 h, read-out: GI; summary of the method: as §4
[32] = system: Cancer cell lines; test: Potency index, ratio of 5-fluorouracil GI50 to compound GI50 for human breast cancer cells; summary of the method: as §3
[33] = Growth inhibition of human ovarian cancer cells after 48 hrs by SRB assay; details: Cancer cell lines; summary of the method: as §1
[34] = Growth inhibition of human T47D cells at 10 uM after 48 hrs by SRB assay relative to control; details: read-out: GI; summary of the method: as §4
[35] = Growth inhibition of human KM12 cells at 10 uM after 48 hrs by SRB assay relative to control; details: KM12, 48 h, read-out: GI; summary of the method: as §2
[36] = Growth inhibition of human SW620 cells at 10 uM after 48 hrs by SRB assay relative to control; details: SW-620, 48 h, read-out: GI; summary of the method: as §4

SMILES: COc1ccc(-n2c(SCc3cc(OC)c(OC)c(OC)c3)nc3ccc(C)cc3c2=O)cc1
- GI50 [1]: 34.5 µM
- LC50 (concentration killing 50% of cells) [1]: > 100 µM
- TGI [1]: > 100 µM
- inhibition of growth at 10 µM [2]: 68.9%
- inhibition of growth at 10 µM [3]: 48.6%
- inhibition of growth at 10 µM [4]: 40.4%
- inhibition of growth at 10 µM [5]: 67.3%
- RatioGI50 [6]: 2 - 10
- inhibition of growth at 10 µM [7]: 19.4%
- inhibition of growth at 10 µM [8]: 28.6%
- inhibition of growth at 10 µM [9]: 34.8%
- inhibition of growth at 10 µM [10]: 60.7%
- GI50 [11]: 5.3 µM
- LC50 [11]: > 100 µM
- TGI [11]: 91.4 µM
- inhibition of growth at 10 µM [12]: 25%
- inhibition of growth at 10 µM [13]: 40.1%
- RatioGI50 [14]: 2 - 10
- GI50 [15]: 30.9 µM
- LC50 (lethal concentration, 50% net cell kill) [15]: > 100 µM
- TGI [15]: > 100 µM
- inhibition of growth at 10 µM [16]: 65.1%
- RatioGI50 [17]: 2 - 10
- inhibition of growth at 10 µM [18]: 66.4%
- inhibition of growth at 10 µM [19]: 30.1%
- inhibition of growth at 10 µM [20]: 83.1%
- inhibition of growth at 10 µM [21]: 46.2%
- GI50 [22]: 3.4 µM
- TGI [22]: 90.2 µM
- CC50 ([22]; read-out: LC50 (the source's name)): > 100 µM
- inhibition of growth at 10 µM [23]: 33.3%
- inhibition of growth at 10 µM [24]: 53.2%
- inhibition of growth at 10 µM [25]: < 10%
- inhibition of growth at 10 µM [26]: 54.2%
- inhibition of growth at 10 µM [27]: 55.6%
- inhibition of growth at 10 µM [28]: 38%
- GI50 [29]: 52.8 µM
- LC50 (concentration killing 50% of cells) [29]: > 100 µM
- TGI [29]: > 100 µM
- inhibition of growth at 10 µM [30]: 26.2%
- inhibition of growth at 10 µM [31]: 35.3%
- RatioGI50 [32]: 2 - 10
- GI50 [33]: 46.9 µM
- LC50 (50% lethal concentration) [33]: > 100 µM
- inhibition of growth at 10 µM [34]: 32.2%
- inhibition of growth at 10 µM [35]: 64.7%
- inhibition of growth at 10 µM [36]: 50.7%
